System: U2OS
Assay: Multiplex assay against U2OS
Format: toxicity, cell-based
Conditions: human
Method in brief: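 Live cells were stained at seeding with Hoechst33342, BioTracker Green Microtubule Cytoskeleton Dye, MitoTracker Red and Annexin V Alexa Fluor 680, then imaged on a CQ1 microscope at 37°C and 5% CO2 after compound addition. CellPathfinder machine-learning gating split cells into Hoechst high-intensity objects or normal cells. Normal cells were split into healthy, pyknosed or fragmented nuclei, and pyknosed cells into mitotic or apoptotic. Tubulin, mitochondrial-mass and membrane-permeability phenotypes are per cents of healthy-nucleus cells.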

[1] = 12 h, 1 µM, compound concentration 1 uM, replicate 1
[2] = 12 h, 1 µM, compound concentration 1 uM, replicate 2
[3] = 12 h, 10 µM, compound concentration 10 uM, replicate 1
[4] = 12 h, 10 µM, compound concentration 10 uM, replicate 2
[5] = 24 h, 1 µM, compound concentration 1 uM, replicate 1
[6] = 24 h, 1 µM, compound concentration 1 uM, replicate 2
[7] = 24 h, 10 µM, compound concentration 10 uM, replicate 1
[8] = 24 h, 10 µM, compound concentration 10 uM, replicate 2
[9] = 48 h, 1 µM, compound concentration 1 uM, replicate 1
[10] = 48 h, 1 µM, compound concentration 1 uM, replicate 2
[11] = 48 h, 10 µM, compound concentration 10 uM, replicate 1
[12] = 48 h, 10 µM, compound concentration 10 uM, replicate 2

N#Cc1c(N)nc(SCc2csc(-c3ccc(Cl)cc3)n2)c(C#N)c1-c1ccc(OCCO)cc1 [CAPADENOSON]
Population Apoptotic (%) [1]: 78% | Population Fragmented Nuclei (%) [1]: 25% | Population Healthy Nuclei (%) [1]: 65% | Population Hoechst High Intensity Objects (%) [1]: 5% | Population Membrane Permeable-Phenotype (%) [1]: 14% | Population Mitochondria Different-Phenotype (%) [1]: 4% | Population Mitotic Cells (%) [1]: 21% | Population Normal (%) [1]: 94% | Population Pyknosed Nuclei (%) [1]: 8% | Population Tubulin-Different-Phenotype (%) [1]: 10% | Total Cell Count [1]: 236 | Population Apoptotic (%) [2]: 80% | Population Fragmented Nuclei (%) [2]: 18% | Population Healthy Nuclei (%) [2]: 75% | Population Hoechst High Intensity Objects (%) [2]: 1% | Population Membrane Permeable-Phenotype (%) [2]: 5% | Population Mitochondria Different-Phenotype (%) [2]: 2% | Population Mitotic Cells (%) [2]: 20% | Population Normal (%) [2]: 98% | Population Pyknosed Nuclei (%) [2]: 6% | Population Tubulin-Different-Phenotype (%) [2]: 1% | Total Cell Count [2]: 150 | Population Apoptotic (%) [3]: 64% | Population Fragmented Nuclei (%) [3]: 35% | Population Healthy Nuclei (%) [3]: 40% | Population Hoechst High Intensity Objects (%) [3]: 5% | Population Membrane Permeable-Phenotype (%) [3]: 70% | Population Mitochondria Different-Phenotype (%) [3]: 37% | Population Mitotic Cells (%) [3]: 35% | Population Normal (%) [3]: 94% | Population Pyknosed Nuclei (%) [3]: 24% | Population Tubulin-Different-Phenotype (%) [3]: 65% | Total Cell Count [3]: 255 | Population Apoptotic (%) [4]: 68% | Population Fragmented Nuclei (%) [4]: 24% | Population Healthy Nuclei (%) [4]: 56% | Population Hoechst High Intensity Objects (%) [4]: 0% | Population Membrane Permeable-Phenotype (%) [4]: 49% | Population Mitochondria Different-Phenotype (%) [4]: 61% | Population Mitotic Cells (%) [4]: 31% | Population Normal (%) [4]: 99% | Population Pyknosed Nuclei (%) [4]: 18% | Population Tubulin-Different-Phenotype (%) [4]: 70% | Total Cell Count [4]: 102 | Population Apoptotic (%) [5]: 87% | Population Fragmented Nuclei (%) [5]: 23% | Population Healthy Nuclei (%) [5]: 64% | Population Hoechst High Intensity Objects (%) [5]: 3% | Population Membrane Permeable-Phenotype (%) [5]: 9% | Population Mitochondria Different-Phenotype (%) [5]: 4% | Population Mitotic Cells (%) [5]: 12% | Population Normal (%) [5]: 96% | Population Pyknosed Nuclei (%) [5]: 12% | Population Tubulin-Different-Phenotype (%) [5]: 6% | Total Cell Count [5]: 263 | Population Apoptotic (%) [6]: 61% | Population Fragmented Nuclei (%) [6]: 16% | Population Healthy Nuclei (%) [6]: 71% | Population Hoechst High Intensity Objects (%) [6]: 0% | Population Membrane Permeable-Phenotype (%) [6]: 5% | Population Mitochondria Different-Phenotype (%) [6]: 2% | Population Mitotic Cells (%) [6]: 38% | Population Normal (%) [6]: 99% | Population Tubulin-Different-Phenotype (%) [6]: 2% | Total Cell Count [6]: 176 | Population Apoptotic (%) [7]: 71% | Population Fragmented Nuclei (%) [7]: 36% | Population Healthy Nuclei (%) [7]: 37% | Population Hoechst High Intensity Objects (%) [7]: 5% | Population Membrane Permeable-Phenotype (%) [7]: 47% | Population Mitochondria Different-Phenotype (%) [7]: 38% | Population Mitotic Cells (%) [7]: 28% | Population Normal (%) [7]: 94% | Population Pyknosed Nuclei (%) [7]: 26% | Population Tubulin-Different-Phenotype (%) [7]: 47% | Total Cell Count [7]: 253 | Population Apoptotic (%) [8]: 69% | Population Fragmented Nuclei (%) [8]: 25% | Population Healthy Nuclei (%) [8]: 49% | Population Hoechst High Intensity Objects (%) [8]: 2% | Population Membrane Permeable-Phenotype (%) [8]: 34% | Population Mitochondria Different-Phenotype (%) [8]: 58% | Population Mitotic Cells (%) [8]: 30% | Population Normal (%) [8]: 97% | Population Pyknosed Nuclei (%) [8]: 24% | Population Tubulin-Different-Phenotype (%) [8]: 60% | Total Cell Count [8]: 95 | Population Apoptotic (%) [9]: 80% | Population Fragmented Nuclei (%) [9]: 23% | Population Healthy Nuclei (%) [9]: 67% | Population Hoechst High Intensity Objects (%) [9]: 3% | Population Membrane Permeable-Phenotype (%) [9]: 9% | Population Mitochondria Different-Phenotype (%) [9]: 6% | Population Mitotic Cells (%) [9]: 20% | Population Normal (%) [9]: 96% | Population Pyknosed Nuclei (%) [9]: 8% | Population Tubulin-Different-Phenotype (%) [9]: 6% | Total Cell Count [9]: 355 | Population Apoptotic (%) [10]: 84% | Population Fragmented Nuclei (%) [10]: 12% | Population Healthy Nuclei (%) [10]: 79% | Population Hoechst High Intensity Objects (%) [10]: 0% | Population Membrane Permeable-Phenotype (%) [10]: 6% | Population Mitochondria Different-Phenotype (%) [10]: 3% | Population Mitotic Cells (%) [10]: 15% | Population Normal (%) [10]: 99% | Population Tubulin-Different-Phenotype (%) [10]: 5% | Total Cell Count [10]: 220 | Population Apoptotic (%) [11]: 86% | Population Fragmented Nuclei (%) [11]: 44% | Population Healthy Nuclei (%) [11]: 30% | Population Hoechst High Intensity Objects (%) [11]: 5% | Population Membrane Permeable-Phenotype (%) [11]: 46% | Population Mitochondria Different-Phenotype (%) [11]: 31% | Population Mitotic Cells (%) [11]: 13% | Population Normal (%) [11]: 94% | Population Pyknosed Nuclei (%) [11]: 25% | Population Tubulin-Different-Phenotype (%) [11]: 37% | Total Cell Count [11]: 285 | Population Apoptotic (%) [12]: 66% | Population Fragmented Nuclei (%) [12]: 30% | Population Healthy Nuclei (%) [12]: 49% | Population Hoechst High Intensity Objects (%) [12]: 4% | Population Membrane Permeable-Phenotype (%) [12]: 45% | Population Mitochondria Different-Phenotype (%) [12]: 45% | Population Mitotic Cells (%) [12]: 33% | Population Normal (%) [12]: 95% | Population Pyknosed Nuclei (%) [12]: 20% | Population Tubulin-Different-Phenotype (%) [12]: 50% | Total Cell Count [12]: 109

Cc1ccc(-c2ccc(F)cc2COc2ccc(CCC(=O)O)cc2)cc1
Population Apoptotic (%) [1]: 75% | Population Fragmented Nuclei (%) [1]: 22% | Population Healthy Nuclei (%) [1]: 71% | Population Mitotic Cells (%) [1]: 25% | Population Normal (%) [1]: 97% | Population Pyknosed Nuclei (%) [1]: 5% | Total Cell Count [1]: 277 | Population Apoptotic (%) [2]: 100% | Population Fragmented Nuclei (%) [2]: 17% | Population Healthy Nuclei (%) [2]: 74% | Population Mitotic Cells (%) [2]: 0% | Population Pyknosed Nuclei (%) [2]: 8% | Total Cell Count [2]: 135 | Population Apoptotic (%) [3]: 75% | Population Fragmented Nuclei (%) [3]: 31% | Population Healthy Nuclei (%) [3]: 61% | Population Mitotic Cells (%) [3]: 25% | Population Normal (%) [3]: 98% | Population Pyknosed Nuclei (%) [3]: 6% | Total Cell Count [3]: 238 | Population Apoptotic (%) [4]: 83% | Population Fragmented Nuclei (%) [4]: 14% | Population Healthy Nuclei (%) [4]: 75% | Population Mitotic Cells (%) [4]: 16% | Population Normal (%) [4]: 97% | Population Pyknosed Nuclei (%) [4]: 10% | Total Cell Count [4]: 123 | Population Apoptotic (%) [5]: 90% | Population Fragmented Nuclei (%) [5]: 21% | Population Healthy Nuclei (%) [5]: 69% | Population Mitotic Cells (%) [5]: 10% | Population Normal (%) [5]: 97% | Population Pyknosed Nuclei (%) [5]: 9% | Total Cell Count [5]: 340 | Population Apoptotic (%) [6]: 100% | Population Fragmented Nuclei (%) [6]: 20% | Population Healthy Nuclei (%) [6]: 70% | Population Mitotic Cells (%) [6]: 0% | Population Normal (%) [6]: 98% | Population Pyknosed Nuclei (%) [6]: 8% | Total Cell Count [6]: 175 | Population Apoptotic (%) [7]: 94% | Population Fragmented Nuclei (%) [7]: 26% | Population Healthy Nuclei (%) [7]: 67% | Population Mitotic Cells (%) [7]: 5% | Population Normal (%) [7]: 98% | Population Pyknosed Nuclei (%) [7]: 5% | Total Cell Count [7]: 295 | Population Apoptotic (%) [8]: 93% | Population Fragmented Nuclei (%) [8]: 22% | Population Mitotic Cells (%) [8]: 6% | Population Normal (%) [8]: 97% | Population Pyknosed Nuclei (%) [8]: 9% | Total Cell Count [8]: 160 | Population Apoptotic (%) [9]: 89% | Population Fragmented Nuclei (%) [9]: 17% | Population Healthy Nuclei (%) [9]: 74% | Population Mitotic Cells (%) [9]: 10% | Population Normal (%) [9]: 97% | Population Pyknosed Nuclei (%) [9]: 8% | Total Cell Count [9]: 487 | Population Apoptotic (%) [10]: 95% | Population Fragmented Nuclei (%) [10]: 15% | Population Healthy Nuclei (%) [10]: 75% | Population Mitotic Cells (%) [10]: 5% | Total Cell Count [10]: 242 | Population Apoptotic (%) [11]: 87% | Population Fragmented Nuclei (%) [11]: 21% | Population Healthy Nuclei (%) [11]: 70% | Population Mitotic Cells (%) [11]: 12% | Population Normal (%) [11]: 97% | Population Pyknosed Nuclei (%) [11]: 7% | Total Cell Count [11]: 421 | Population Apoptotic (%) [12]: 88% | Population Fragmented Nuclei (%) [12]: 16% | Population Healthy Nuclei (%) [12]: 72% | Population Mitotic Cells (%) [12]: 11% | Population Normal (%) [12]: 98% | Total Cell Count [12]: 236
